Test results from ChEMBL document CHEMBL1132241, “Novel multidrug resistance reversal agents” (J Med Chem, 1999).

Legend:
[1] = Partition coefficient (logP); assay type: physicochemical; conditions: octanol/water
Mus musculus [2] = assay: Percent increase in mean life span relative to treatment with an equivalent dose of vincristine alone at 12.5 mg/kg in mice with vincristine-resistantmurine leukemia P388/VCR cells; assay type: functional
Summary of the method: (§1)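 CDF1 mice were implanted ip with 1 × 10^6 P388/VCR cells. Agent and 0.2 mg/kg vincristine were given simultaneously ip once daily, days 1–7. Mean survival over up to 30 days was compared with vincristine alone at an equivalent dose, giving % increase in life span. Student t-test was applied to mean survival time.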

Mus musculus [3] = assay: Percent increase in mean life span in mice infected with leukemia P388/VCR, at 12.5 mg/Kg dose; assay type: functional
Summary of the method: (§2)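 CDF1 mice (groups of 10–15) were implanted ip with 1 × 10^6 P388/VCR cells. Agent plus 0.2 mg/kg vincristine were given together ip once daily on days 1–7, starting 1 day post-implant, in cremophor/ethanol or propylene glycol/ethanol vehicle. Survival was recorded to 30 days. Result is the % increase in mean life span versus placebo control.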

Mus musculus [4] = assay: Percent increase in mean life span when 0.2 mg/kg vincristine was administered ip once daily on days 1-7, in mice infected with leukemia P388/VCR; assay type: functional; set-up: concentration or dose not given beside the values; conditions: route intraperitoneal
Summary of the method: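 CDF1 mice bearing ip P388/VCR (1 × 10^6 cells) received 0.2 mg/kg vincristine ip once daily on days 1–7. Mean survival to 30 days was expressed as % increase in life span relative to placebo control.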

[5] = In vitro concentration at which 50% of human colon carcinoma cells (S1-B1-20) resistant to bisantrene have survived; assay type: ADME, cell-based, S1B1-20; conditions: S1-B1-20 human colon carcinoma cells resistant to bisantrene, read-out: LD50 (the source's name)
Summary of the method: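 S1-B1-20 cells (LS 174 T-derived S1 clone selected in bisantrene over 12–16 weeks), trypsinized, 20 000 cells/well. Test agent alone in DMSO (≤0.1% final), 0.1–80 µM, 3 days at 37 °C, 7% CO2. Survival by sulforhodamine B read at 540 nm versus untreated cells. Two to four measurement sets were made, and the value is the concentration giving 50% survival from a best-fit curve.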

S1B1-20 = assay: In vitro concentration required to inhibit tumor activity on subclone of human colon carcinoma cells (S1-B1-20) resistant to bisantrene; assay type: functional, cell-based; conditions: Homo sapiens, S1B1-20
Summary of the method: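 S1-B1-20 cells (S1 clone of LS 174 T, selected in bisantrene over 12–16 weeks) plated at 20 000 cells/well with or without 20 μM bisantrene, plus test agent 0.1–80 μM from DMSO stock (final DMSO ≤0.1%). 3 days, 37 °C, 7% CO2. Survival by sulforhodamine B at 540 nm. IC50 from best-fit curve of difference score (survival alone minus survival with bisantrene) at 50; 2–4 sets of measurements.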

Mus musculus [6] = assay: Percent increase in mean life span relative to treatment with an equivalent dose of vincristine alone at 25 mg/kg in mice with vincristine-resistantmurine leukemia P388/VCR cells; assay type: functional; summary of the method: as §1
Mus musculus [7] = assay: Percent increase in mean life span in mice infected with leukemia P388/VCR, at 25 mg/Kg dose; assay type: functional; summary of the method: as §2
Mus musculus [8] = assay: Relative tumor growth inhibition against human epidermoid carcinoma KB/8.5 implanted subcutaneously only in mice at 8 mg/kg (DOX); assay type: functional; conditions: route subcutaneous
Summary of the method: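 KB/8.5 cells grown in RPMI 1640 with 5% fetal calf serum plus colchicine (10 ng/mL), which was removed for two passages. 8 × 10^6 cells were then implanted sc in athymic nude mice. At 100-300 mg tumor mass, mice were grouped 5-10/group. Doxorubicin was given as a single iv dose (8 mg/kg). Tumor mass was measured on day 14, and relative growth was compared with saline control.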

Mus musculus [9] = assay: Percent tumor growth inhibition against human epidermoid carcinoma KB/8.5 implanted subcutaneously in mice at 50 mg/kg of compound along with 8 mg/kg (DOX ) was determined; assay type: functional
Summary of the method: (§3)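 Athymic nude mice bearing sc KB/8.5 tumors (8×10^6 cells, colchicine withdrawn for two passages), grouped at 100–300 mg tumor mass, 5–10 mice/group. Doxorubicin 8 mg/kg given once iv; reversal agent or placebo given sc 2 h before and 2 h after. Tumor mass on day 14 used for relative tumor growth versus doxorubicin alone; Student t-test on log RTG.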

Mus musculus [10] = assay: Percent increase in mean life span relative to treatment with an equivalent dose of vincristine alone at 6.3 mg/kg in mice with vincristine-resistantmurine leukemia P388/VCR cells; assay type: functional; summary of the method: as §1
Mus musculus [11] = assay: Percent increase in mean life span in mice infected with leukemia P388/VCR, at 6.3 mg/Kg dose; assay type: functional; summary of the method: as §2
Mus musculus [12] = assay: Percent increase in mean life span relative to treatment with an equivalent dose of vincristine alone at 50 mg/kg in mice with vincristine-resistantmurine leukemia P388/VCR cells; assay type: functional; summary of the method: as §1
Mus musculus [13] = assay: Percent increase in mean life span in mice infected with leukemia P388/VCR, at 100 mg/Kg dose; assay type: functional
Summary of the method: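 CDF1 mice were implanted ip with 1 × 10^6 P388/VCR cells (line passaged in DBA/2 ascites). Agent at 100 mg/kg in Cremophor/ethanol/saline was given ip once daily on days 1–7 without vincristine. Survival was followed to 30 days. Result is the % increase in mean life span versus placebo.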

Mus musculus [14] = assay: Percent increase in mean life span in mice infected with leukemia P388/VCR, at 50 mg/Kg dose; assay type: functional; summary of the method: as §2
Mus musculus [15] = assay: Percent tumor growth inhibition against human epidermoid carcinoma KB/8.5 implanted subcutaneously in mice at 100 mg/kg of compound along with 8 mg/kg (DOX ) was determined; assay type: functional; summary of the method: as §3

Row | Compound | logP ([1]; read-out: logP) | ILS at 12.5 mg/kg (Mus musculus [2]) [%] | ILS at 12.5 mg/kg (Mus musculus [3]) [%] | ILS (Mus musculus [4]) [%] | CC50 [5] [µM] | IC50 (S1B1-20) [µM] | logP [1] | ILS at 25 mg/kg (Mus musculus [6]) [%] | ILS at 25 mg/kg (Mus musculus [7]) [%] | Relative tumor growth (Mus musculus [8]) | TGI (Mus musculus [9]) [%] | ILS at 6.3 mg/kg (Mus musculus [10]) [%] | ILS at 6.3 mg/kg (Mus musculus [11]) [%] | ILS at 50 mg/kg (Mus musculus [12]) [%] | ILS at 100 mg/kg (Mus musculus [13]) [%] | ILS at 50 mg/kg (Mus musculus [14]) [%] | TGI (Mus musculus [15]) [%]
1 | COc1ccc2c(c1)CCN(CCCCCC(C#N)(Sc1ccc(C)cc1)c1ccc(OC)c(OC)c1)C2 (stereo not drawn) | 6.64 | 24 | 56 | 26 | 15.7 | 1.92 | – | – | – | – | – | – | – | – | – | – | –
2 | COc1ccc(C(C#N)(CCCCCCN2CCc3cc(OC)c(OC)cc3C2)Sc2ccc(C)cc2)cc1OC (stereo not drawn) | 6.71 | 23 | 68 | 37 | 13.5 | 0.3 | – | – | – | – | – | – | – | – | – | – | –
3 | COc1ccc(C(C#N)(CCCCCCCCCCCN2CCc3cc(OC)c(OC)cc3C2)Sc2ccc(C)cc2)cc1OC (stereo not drawn) | – | – | – | 24 | 10.8 | 1.74 | 9.35 | 14 | 42 | 39 | 61 | – | – | – | – | – | –
4 | COc1ccc(C(C#N)(CCCCCCCCN2CCc3cc(OC)c(OC)cc3C2)Sc2ccc(C)cc2)cc1OC (stereo not drawn) | 7.76 | – | – | 24 | 11.6 | 0.36 | – | – | – | – | – | 8 | 34 | – | – | – | –
5 | COc1ccc(C(C#N)(CCCN2CCc3cc(OC)c(OC)cc3C2)Sc2ccc(C)cc2)cc1OC (stereo not drawn) | 5.12 | – | – | 51 | 24 | 0.46 | – | – | – | 39 | 63 | – | – | 15 | -3 | 73 | –
6 | COc1ccc(C(C#N)(CCCCCN2CCc3cc(OC)c(OC)cc3C2)Sc2ccc(C)cc2)cc1OC (stereo not drawn) | 6.18 | 33 | 83 | 37 | 13.6 | 0.37 | – | – | – | 69 | 59 | – | – | – | -4 | – | –
7 | COC(=O)C(CCCN1CCc2cc(OC)c(OC)cc2C1)(Sc1ccc(C)cc1)c1ccc(OC)c(OC)c1 (stereo not drawn) | 5.54 | – | – | 13 | 32.8 | 1.47 | – | – | – | – | – | – | – | 11 | – | 25 | –
8 | COc1cc2c(cc1OC)CN(CCCCCCC(Sc1ccccc1)c1ccccc1)CC2 (stereo not drawn) | 7.99 | – | – | 15 | 24.6 | 3.82 | – | 46 | 68 | 59 | – | – | – | – | – | – | 65
